# Source: ChEMBL document CHEMBL3108706, “Design, synthesis, and biological activity of novel dicoumarol glucagon-like peptide 1 conjugates” (J Med Chem, 2013)
# Key:
# [1] = Half life in Sprague-Dawley rat plasma at 1000 ng/mL by LC-MS/MS analysis; assay type: ADME, cell-free
# [2] = target: Glucagon-like peptide 1 receptor (Homo sapiens, UniProt P43220); assay: Activation of human GLP-1 receptor overexpressed in HEK293 cells assessed as cAMP accumulation after 20 mins by HTRF assay; assay type: functional, cell-based
# [3] = target: albumin (Homo sapiens, UniProt P02768); assay: Binding affinity to human serum albumin at 100 ug/mL after 3 hrs relative to control; assay type: ADME; details: read-out: PB (converted)
# Procedure, shortened: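 Peptide at 100 μg/mL in PBS (50 μL) was incubated with HSA-conjugated Sepharose resin for 3 h at 25 °C, then centrifuged (1000 rpm, 10 min). Unbound peptide in the supernatant was quantified by micro BCA assay. Nonspecific adsorption was corrected with NHS-inactivated, albumin-free resin.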
# Sequence of Glucagon-like peptide 1 receptor (P43220 whole entry): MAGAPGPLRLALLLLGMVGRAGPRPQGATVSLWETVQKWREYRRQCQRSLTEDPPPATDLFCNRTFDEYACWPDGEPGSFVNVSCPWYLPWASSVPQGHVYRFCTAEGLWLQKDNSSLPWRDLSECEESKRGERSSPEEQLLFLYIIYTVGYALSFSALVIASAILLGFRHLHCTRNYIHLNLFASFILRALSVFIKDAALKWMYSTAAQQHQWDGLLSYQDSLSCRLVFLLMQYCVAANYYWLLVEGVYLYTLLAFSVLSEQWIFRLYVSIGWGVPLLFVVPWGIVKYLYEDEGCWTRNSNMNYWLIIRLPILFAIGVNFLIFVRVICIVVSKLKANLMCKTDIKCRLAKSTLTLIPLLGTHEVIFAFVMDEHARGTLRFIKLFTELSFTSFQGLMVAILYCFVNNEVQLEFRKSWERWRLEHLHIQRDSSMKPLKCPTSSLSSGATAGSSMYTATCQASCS
# Sequence of albumin (P02768 whole entry): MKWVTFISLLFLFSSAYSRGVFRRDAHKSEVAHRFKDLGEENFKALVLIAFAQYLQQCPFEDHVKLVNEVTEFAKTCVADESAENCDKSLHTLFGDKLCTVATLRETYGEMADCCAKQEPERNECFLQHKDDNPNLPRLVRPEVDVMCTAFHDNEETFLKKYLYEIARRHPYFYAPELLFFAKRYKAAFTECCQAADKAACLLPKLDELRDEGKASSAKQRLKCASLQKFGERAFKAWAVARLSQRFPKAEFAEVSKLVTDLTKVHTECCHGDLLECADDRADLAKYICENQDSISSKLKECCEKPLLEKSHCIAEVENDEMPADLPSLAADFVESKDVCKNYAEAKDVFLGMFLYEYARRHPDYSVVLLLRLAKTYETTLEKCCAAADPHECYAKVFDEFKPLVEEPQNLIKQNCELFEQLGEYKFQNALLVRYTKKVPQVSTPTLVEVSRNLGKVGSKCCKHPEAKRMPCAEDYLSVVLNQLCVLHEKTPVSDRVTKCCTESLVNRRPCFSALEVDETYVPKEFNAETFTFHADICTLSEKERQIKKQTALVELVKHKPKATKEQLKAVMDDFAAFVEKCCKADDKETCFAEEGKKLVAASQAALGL
SMILES,half-life at 1000 ng/mL [1],EC50 [2],"fraction unbound at 3 h, 100 ug/mL [3]"
CC[C@H](C)[C@H](NC(=O)[C@H](Cc1ccccc1)NC(=O)[C@H](CCC(=O)O)NC(=O)[C@H](CCCCN)NC(=O)[C@H](C)NC(=O)[C@H](C)NC(=O)[C@H](CCC(N)=O)NC(=O)CNC(=O)[C@H](CCC(=O)O)NC(=O)[C@H](CC(C)C)NC(=O)[C@H](Cc1ccc(O)cc1)NC(=O)[C@H](CO)NC(=O)[C@H](CO)NC(=O)[C@@H](NC(=O)[C@H](CC(=O)O)NC(=O)[C@H](CO)NC(=O)[C@@H](NC(=O)[C@H](Cc1ccccc1)NC(=O)[C@@H](NC(=O)CNC(=O)[C@H](CCC(=O)O)NC(=O)CNC(=O)[C@@H](N)Cc1cnc[nH]1)[C@@H](C)O)[C@@H](C)O)C(C)C)C(=O)N[C@@H](C)C(=O)N[C@@H](Cc1c[nH]c2ccccc12)C(=O)N[C@@H](CC(C)C)C(=O)N[C@H](C(=O)N[C@@H](CSC1CC(=O)N(CCCCCCCCCCCC(=O)Nc2ccc(C(c3c(O)c4ccccc4oc3=O)c3c(O)c4ccccc4oc3=O)cc2)C1=O)C(=O)NCC(=O)N[C@@H](CCCNC(=N)N)C(N)=O)C(C)C (stereo partly specified),38.6 h,18.1 pM,0.168
CC[C@H](C)[C@H](NC(=O)[C@H](Cc1ccccc1)NC(=O)[C@H](CCC(=O)O)NC(=O)[C@H](CCCCN)NC(=O)[C@H](C)NC(=O)[C@H](C)NC(=O)[C@H](CCC(N)=O)NC(=O)CNC(=O)[C@H](CCC(=O)O)NC(=O)[C@H](CC(C)C)NC(=O)[C@H](Cc1ccc(O)cc1)NC(=O)[C@H](CO)NC(=O)[C@H](CSC1CC(=O)N(CCC(=O)Nc2ccc(C(c3c(O)c4ccccc4oc3=O)c3c(O)c4ccccc4oc3=O)cc2)C1=O)NC(=O)[C@@H](NC(=O)[C@H](CC(=O)O)NC(=O)[C@H](CO)NC(=O)[C@@H](NC(=O)[C@H](Cc1ccccc1)NC(=O)[C@@H](NC(=O)CNC(=O)[C@H](CCC(=O)O)NC(=O)CNC(=O)[C@@H](N)Cc1cnc[nH]1)[C@@H](C)O)[C@@H](C)O)C(C)C)C(=O)N[C@@H](C)C(=O)N[C@@H](Cc1c[nH]c2ccccc12)C(=O)N[C@@H](CC(C)C)C(=O)N[C@H](C(=O)N[C@@H](CCCCN)C(=O)NCC(=O)N[C@@H](CCCNC(=N)N)C(N)=O)C(C)C (stereo partly specified),13.6 h,26.1 pM,0.31
CC[C@H](C)[C@H](NC(=O)[C@H](Cc1ccccc1)NC(=O)[C@H](CCC(=O)O)NC(=O)[C@H](CCCCN)NC(=O)[C@H](C)NC(=O)[C@H](C)NC(=O)[C@H](CCC(N)=O)NC(=O)CNC(=O)[C@H](CCC(=O)O)NC(=O)[C@H](CC(C)C)NC(=O)[C@H](Cc1ccc(O)cc1)NC(=O)[C@H](CO)NC(=O)[C@H](CO)NC(=O)[C@@H](NC(=O)[C@H](CC(=O)O)NC(=O)[C@H](CO)NC(=O)[C@@H](NC(=O)[C@H](Cc1ccccc1)NC(=O)[C@@H](NC(=O)CNC(=O)[C@H](CCC(=O)O)NC(=O)CNC(=O)[C@@H](N)Cc1cnc[nH]1)[C@@H](C)O)[C@@H](C)O)C(C)C)C(=O)N[C@@H](C)C(=O)N[C@@H](Cc1c[nH]c2ccccc12)C(=O)N[C@@H](CC(C)C)C(=O)N[C@H](C(=O)N[C@@H](CS)C(=O)NCC(=O)N[C@@H](CCCNC(=N)N)C(N)=O)C(C)C,0.6 h,4.9 pM,0.939
CC[C@H](C)[C@H](NC(=O)[C@H](Cc1ccccc1)NC(=O)[C@H](CCC(=O)O)NC(=O)[C@H](CCCCN)NC(=O)[C@H](C)NC(=O)[C@H](C)NC(=O)[C@H](CCC(N)=O)NC(=O)CNC(=O)[C@H](CCC(=O)O)NC(=O)[C@H](CC(C)C)NC(=O)[C@H](Cc1ccc(O)cc1)NC(=O)[C@H](CO)NC(=O)[C@H](CO)NC(=O)[C@@H](NC(=O)[C@H](CC(=O)O)NC(=O)[C@H](CO)NC(=O)[C@@H](NC(=O)[C@H](Cc1ccccc1)NC(=O)[C@@H](NC(=O)CNC(=O)[C@H](CCC(=O)O)NC(=O)CNC(=O)[C@@H](N)Cc1cnc[nH]1)[C@@H](C)O)[C@@H](C)O)C(C)C)C(=O)N[C@@H](C)C(=O)N[C@@H](Cc1c[nH]c2ccccc12)C(=O)N[C@@H](CC(C)C)C(=O)N[C@H](C(=O)N[C@@H](CSC1CC(=O)N(CCC(=O)Nc2ccc(C(c3c(O)c4ccccc4oc3=O)c3c(O)c4ccccc4oc3=O)cc2)C1=O)C(=O)NCC(=O)N[C@@H](CCCNC(=N)N)C(N)=O)C(C)C (stereo partly specified),19.3 h,6.5 pM,0.273
CC[C@H](C)[C@H](NC(=O)[C@H](Cc1ccccc1)NC(=O)[C@H](CCC(=O)O)NC(=O)[C@H](CCCCN)NC(=O)[C@H](C)NC(=O)[C@H](C)NC(=O)[C@H](CCC(N)=O)NC(=O)CNC(=O)[C@H](CCC(=O)O)NC(=O)[C@H](CC(C)C)NC(=O)[C@H](Cc1ccc(O)cc1)NC(=O)[C@H](CO)NC(=O)[C@H](CS)NC(=O)[C@@H](NC(=O)[C@H](CC(=O)O)NC(=O)[C@H](CO)NC(=O)[C@@H](NC(=O)[C@H](Cc1ccccc1)NC(=O)[C@@H](NC(=O)CNC(=O)[C@H](CCC(=O)O)NC(=O)CNC(=O)[C@@H](N)Cc1cnc[nH]1)[C@@H](C)O)[C@@H](C)O)C(C)C)C(=O)N[C@@H](C)C(=O)N[C@@H](Cc1c[nH]c2ccccc12)C(=O)N[C@@H](CC(C)C)C(=O)N[C@H](C(=O)N[C@@H](CCCCN)C(=O)NCC(=O)N[C@@H](CCCNC(=N)N)C(N)=O)C(C)C,1.1 h,6.4 pM,0.922
CC[C@H](C)[C@H](NC(=O)[C@H](Cc1ccccc1)NC(=O)[C@H](CCC(=O)O)NC(=O)[C@H](CS)NC(=O)[C@H](C)NC(=O)[C@H](C)NC(=O)[C@H](CCC(N)=O)NC(=O)CNC(=O)[C@H](CCC(=O)O)NC(=O)[C@H](CC(C)C)NC(=O)[C@H](Cc1ccc(O)cc1)NC(=O)[C@H](CO)NC(=O)[C@H](CO)NC(=O)[C@@H](NC(=O)[C@H](CC(=O)O)NC(=O)[C@H](CO)NC(=O)[C@@H](NC(=O)[C@H](Cc1ccccc1)NC(=O)[C@@H](NC(=O)CNC(=O)[C@H](CCC(=O)O)NC(=O)CNC(=O)[C@@H](N)Cc1cnc[nH]1)[C@@H](C)O)[C@@H](C)O)C(C)C)C(=O)N[C@@H](C)C(=O)N[C@@H](Cc1c[nH]c2ccccc12)C(=O)N[C@@H](CC(C)C)C(=O)N[C@H](C(=O)N[C@@H](CCCCN)C(=O)NCC(=O)N[C@@H](CCCNC(=N)N)C(N)=O)C(C)C,0.7 h,3.2 pM,0.949
CC[C@H](C)[C@H](NC(=O)[C@H](Cc1ccccc1)NC(=O)[C@H](CCC(=O)O)NC(=O)[C@H](CCCCN)NC(=O)[C@H](C)NC(=O)[C@H](C)NC(=O)[C@H](CCC(N)=O)NC(=O)CNC(=O)[C@H](CCC(=O)O)NC(=O)[C@H](CC(C)C)NC(=O)[C@H](Cc1ccc(O)cc1)NC(=O)[C@H](CO)NC(=O)[C@H](CO)NC(=O)[C@@H](NC(=O)[C@H](CC(=O)O)NC(=O)[C@H](CO)NC(=O)[C@@H](NC(=O)[C@H](Cc1ccccc1)NC(=O)[C@@H](NC(=O)CNC(=O)[C@H](CCC(=O)O)NC(=O)CNC(=O)[C@@H](N)Cc1cnc[nH]1)[C@@H](C)O)[C@@H](C)O)C(C)C)C(=O)N[C@@H](C)C(=O)N[C@@H](Cc1c[nH]c2ccccc12)C(=O)N[C@@H](CC(C)C)C(=O)N[C@H](C(=O)N[C@@H](CCCCN)C(=O)NCC(=O)N[C@@H](CCCNC(=N)N)C(=O)N[C@@H](CSC1CC(=O)N(CCCCCC(=O)Nc2ccc(C(c3c(O)c4ccccc4oc3=O)c3c(O)c4ccccc4oc3=O)cc2)C1=O)C(N)=O)C(C)C (stereo partly specified),18.6 h,3.2 pM,0.248
CC[C@H](C)[C@H](NC(=O)[C@H](Cc1ccccc1)NC(=O)[C@H](CCC(=O)O)NC(=O)[C@H](CCCCN)NC(=O)[C@H](C)NC(=O)[C@H](C)NC(=O)[C@H](CCC(N)=O)NC(=O)CNC(=O)[C@H](CCC(=O)O)NC(=O)[C@H](CC(C)C)NC(=O)[C@H](Cc1ccc(O)cc1)NC(=O)[C@H](CO)NC(=O)[C@H](CO)NC(=O)[C@@H](NC(=O)[C@H](CC(=O)O)NC(=O)[C@H](CO)NC(=O)[C@@H](NC(=O)[C@H](Cc1ccccc1)NC(=O)[C@@H](NC(=O)CNC(=O)[C@H](CCC(=O)O)NC(=O)CNC(=O)[C@@H](N)Cc1cnc[nH]1)[C@@H](C)O)[C@@H](C)O)C(C)C)C(=O)N[C@@H](C)C(=O)N[C@@H](Cc1c[nH]c2ccccc12)C(=O)N[C@@H](CC(C)C)C(=O)N[C@H](C(=O)N[C@@H](CSC1CC(=O)N(CCCCCC(=O)Nc2ccc(C(c3c(O)c4ccccc4oc3=O)c3c(O)c4ccccc4oc3=O)cc2)C1=O)C(=O)NCC(=O)N[C@@H](CCCNC(=N)N)C(N)=O)C(C)C (stereo partly specified),22.1 h,7.3 pM,0.198
CC[C@H](C)[C@H](NC(=O)[C@H](Cc1ccccc1)NC(=O)[C@H](CCC(=O)O)NC(=O)[C@H](CCCCN)NC(=O)[C@H](C)NC(=O)[C@H](C)NC(=O)[C@H](CCC(N)=O)NC(=O)CNC(=O)[C@H](CCC(=O)O)NC(=O)[C@H](CC(C)C)NC(=O)[C@H](Cc1ccc(O)cc1)NC(=O)[C@H](CO)NC(=O)[C@H](CO)NC(=O)[C@@H](NC(=O)[C@H](CC(=O)O)NC(=O)[C@H](CO)NC(=O)[C@@H](NC(=O)[C@H](Cc1ccccc1)NC(=O)[C@@H](NC(=O)CNC(=O)[C@H](CCC(=O)O)NC(=O)CNC(=O)[C@@H](N)Cc1cnc[nH]1)[C@@H](C)O)[C@@H](C)O)C(C)C)C(=O)N[C@@H](C)C(=O)N[C@@H](Cc1c[nH]c2ccccc12)C(=O)N[C@@H](CC(C)C)C(=O)N[C@H](C(=O)N[C@@H](CCCCN)C(=O)NCC(=O)N[C@@H](CCCNC(=N)N)C(N)=O)C(C)C,0.8 h,,0.937
